# Screening data: PubChem, Sanford-Burnham Center for Chemical Genomics
# An excerpt weighted towards active compounds, which were near 2.3% of everything screened.
# STEP block – STEP phosphatase inhibitors, primary screen, biochemical, fluorescence intensity, uHTS. AID 588621, 2011. recombinant STEP, OMFP fluorogenic substrate. inhibition, % at 20 µM. Tyrosine-protein phosphatase non-receptor type 5 (Homo sapiens), P54829. hit rate 0.25% among 360,000;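 active = inhibition at 20 µM, scaled per plate between control wells, above about 37%, limit read from the data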;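 also: 0% = DMSO with enzyme and substrate and 100% = substrate only without enzyme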
#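 material = STEP tyrosine phosphatase | reagent = fluorogenic phosphatase substrate OMFP at 25 µM final | doses = single compound dose of 20 µM, 1% DMSO final | schedule = 20 min reaction, room temperature, in the dark | measured by = fluorescence, 480/540 nm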
# DNMT1 inh – human DNMT1 methyltransferase inhibitors, primary screen, biochemical, molecular beacon, fluorescence, HinP1I cleavage, uHTS | inhibition (reported as % activation of signal), % at 10 µM | hit rate 0.83% among 360,000 | AID 588458, 2011 | DNA (cytosine-5)-methyltransferase 1 (Homo sapiens), P26358; in the data active = inhibition above about 50%
# Scp1 inh – Scp-1 phosphatase inhibitors, primary screen, biochemical, colorimetric, uHTS. inhibition, % at 20 µM. Recombinant Scp1, phosphopeptide, malachite green phosphate absorbance. hit rate 0.88% among 340,000;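 active = inhibition above about 50% at 20 µM, limit read from the data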;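 also: plate controls were DMSO wells with enzyme for no effect and wells lacking enzyme for full effect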
#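 Assay system: SCP-1 catalytic fragment, aa 76-261 | Buffer or medium: Tris acetate buffer pH 5.5 with MgCl2 and Tween-20 | Compound: One concentration, 20 µM, with 1.0% DMSO | Also added: Phospho 17-mer peptide substrate | Signal: Absorbance at 630 nm | Incubation: 45 min enzyme reaction at room temperature | Measure: % inhibition of SCP-1 phosphate liberation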
# SUMO1-SIM PPI – modulators of SUMO1 protein-protein interactions, primary screen, biochemical, uHTS | inhibition, % at 20 µM | SUMO1 binding to a labelled peptide, TR-FRET, 1 h | AID 602429, 2012 | hit rate 0.33% among 360,000; in the data active = inhibition above about 37%
# LMPTP inh – LMPTP phosphatase inhibitors, primary screen, biochemical, fluorescence intensity, uHTS | hit rate 0.22% among 360,000 | recombinant LMPTP-A, OMFP fluorogenic substrate | AID 651560, 2012 | Low molecular weight phosphotyrosine protein phosphatase (Homo sapiens), P24666 | inhibition, % at 20 µM;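 active = compounds that cut the enzyme signal by at least half of the control window in the single-dose screen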;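 also: plate controls were DMSO wells with enzyme plus substrate for no effect and substrate without enzyme for full effect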
#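 Buffer or medium: Bis-Tris pH 6.0, DTT, detergent; Assay system: LMPTP-A enzyme; Quantity: 0.625 nM enzyme; Detection: endpoint fluorescence intensity; Times: 50 min dark incubation at room temperature; Controls: substrate-only low control, DMSO enzyme-plus-substrate high control; Doses: single 20 µM dose; Read-out: percent inhibition versus substrate-only and uninhibited controls; Reagent: 400 µM OMFP.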
# Rpn11 inh – Rpn11 (PSMD14) deubiquitinase inhibitors, primary screen, biochemical, fluorescence polarization, uHTS | 26S proteasome non-ATPase regulatory subunit 14 (Homo sapiens), O00487 | human 26S proteasome, Ub4-pepOG fluorescence polarization; 20S core pre-blocked with epoxomicin | inhibition, % at 20 µM | hit rate 0.59% among 360,000 | AID 588493, 2011;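 active = inhibition at 20 µM, scaled to each plate's controls, above about 33%, limit read from the data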
# The depositor's hits bear a star; . = not tested or not shown.
SMILES,STEP block,DNMT1 inh,Scp1 inh,SUMO1-SIM PPI,LMPTP inh,Rpn11 inh
O=C(NC1CCCCC1)c1sc(=S)n2c1[nH]c(=O)c1ccccc12,7.6,-6.0,80.0*,10.5,18.6,11.4
Cc1cc(C(=O)Nc2cccc(O)c2)c(C)o1,-0.1,-6.0,0.2,37.5*,0.6,-0.5
COc1ccc(C(=O)Nc2ccc(NC(=O)c3cccs3)cn2)cc1,1.3,8.6,-0.6,45.7*,0.9,4.4
O=C1NN(c2ccc(Cl)c(Cl)c2)C(=O)/C1=C/c1ccc(-c2ccccc2C(=O)O)o1,20.3,59.7*,49.4,29.6,8.2,14.5
CC(=O)N(/N=C1\Sc2ccccc2C1=O)c1cccc(C)c1,-1.3,51.4*,-3.6,34.8,2.7,27.6
S=c1[nH]nc(-c2ccccc2Cl)n1/N=C/C=C/c1ccco1,0.0,23.5,14.7,3.5,2.9,11.6
CCCS(=O)(=O)NC(=O)C1(C)CCN(C(=O)c2cc(F)cc(F)c2)C1 (configuration not stated),-1.6,-0.8,.,-1.2,-0.9,0.9
CSCCC(NS(=O)(=O)c1ccc(Cl)cc1)C(=O)OCc1c(Cl)cccc1Cl (configuration not stated),-5.2,-0.8,-6.5,0.3,1.2,6.5
COC(=O)c1ccc(CCc2cc(O)c(Br)cc2O)cc1,-0.8,-10.5,-16.2,2.0,1.5,4.7
COc1cc(OC)c(NC(=O)Cc2cccs2)cc1Cl,-0.6,0.3,-2.0,-1.1,-0.9,-3.3
Cc1c(C(=O)OCC(C)C)[nH]c2c1C(=O)CC(c1ccco1)C2 (configuration not stated),3.1,8.9,7.1,9.5,69.4*,11.4
Clc1ccc2c(c1)-c1ccccc1C1=NCCN12,-1.6,50.9*,.,2.4,4.9,5.3
COc1cc2c(cc1NC(=O)Nc1ccc(C)cc1)oc1ccccc12,-0.5,-3.8,-4.9,1.0,3.4,-8.8
COc1ccc(OC)c(C2CC(=O)c3c([nH]c(C(=O)OCC4CCCO4)c3C)C2)c1 (configuration not stated),3.6,-3.5,-12.5,5.1,1.9,8.3
Cc1ccc(-c2cc(C(=O)N/N=C/c3ccccc3)n[nH]2)o1,-1.2,1.3,-9.6,-0.6,0.1,3.9
COCCN(C(=O)c1ccc(N(C)S(=O)(=O)c2ccc(C)cc2)cc1)c1c(N)n(CC(C)C)c(=O)[nH]c1=O,-2.7,7.2,-0.1,2.3,-0.3,1.0
COc1cccc(C(=O)OCC(=O)NC23CC4CC(CC(C4)C2)C3)c1,-0.5,0.6,-5.4,0.1,0.1,2.8
O=Cc1c(-c2ccc(Cl)cc2)oc2ccc(O)cc12,1.6,-0.1,48.5,1.9,8.8,0.8
O=C(O)c1ccccc1NS(=O)(=O)c1ccc(N/N=C/c2cccc(O)c2O)c([N+](=O)[O-])c1,33.9,10.8,88.5*,37.3,69.4*,-12.5
O=C(Cc1ccc(-n2c(=O)c3ccccc3n(Cc3ccc(F)cc3)c2=O)cc1)NCC1CCCO1 (configuration not stated),2.0,0.6,-30.4,40.0*,0.0,1.0
O=C(CSc1nc2sc3c(c2c(=O)n1-c1ccccc1)CCCC3)NCc1ccco1,2.8,31.6,9.7,0.4,-0.2,6.6
O=C(CSc1nc2ccccc2n1CCc1ccccc1)c1ccc(O)c(O)c1,82.8*,97.1*,69.0*,73.0*,78.9*,.
CC(=NNC(=S)N1CCN(c2ccccn2)CC1)c1ccccn1,9.2,-33.0,7.1,-4.7,41.0,42.1*
CN(c1ccccc1)S(=O)(=O)c1cccc(NC(=O)CCN2C(=O)C3CCCCC3C2=O)c1 (configuration not stated),-4.9,4.0,-9.1,2.7,-0.4,5.3
Brc1ccc2c(c1)-c1ccccc1C1=NCCN12,3.7,53.4*,.,0.7,5.7,9.4
SMILES,STEP block,DNMT1 inh,Scp1 inh,SUMO1-SIM PPI,LMPTP inh,Rpn11 inh
CCOc1cc(/C=C2\C(=O)N(c3ccc(C(N)=O)cc3)N=C2C)ccc1OC(=O)c1cccs1,31.8,30.2,22.1,74.5*,17.9,-15.2
CC(C)c1ccc(/C=C/c2ccc(=O)n(C)n2)cc1,9.5,-1.5,-5.3,-17.9,1.1,0.0
CC(C)c1ccc(NC(=O)C(c2ccccc2)N2CCN(C=O)CC2)cc1 (configuration not stated),2.8,-2.3,-3.6,2.8,-0.1,8.1
O=C(NC1CC1)C1CCN(C2CCN(C(=O)CC3=CCCCC3)CC2)CC1,0.4,-4.3,-6.4,-0.2,1.9,1.5
O=C(N/N=C/c1ccc([N+](=O)[O-])o1)c1cn(-c2ccccc2)nc1-c1ccc(Cl)cc1,2.1,50.1*,-2.8,7.9,-0.3,-8.1
NC(CSC(c1ccccc1)(c1ccccc1)c1ccccc1)C(=O)O (configuration not stated),5.7,52.2*,2.2,0.6,0.9,6.8
CCN1/C(=C/C=C/C=C/C=C/c2sc3ccccc3[n+]2CC)Sc2ccccc21,1.0,80.7*,20.8,-37.2,14.3,39.3
CC(C)OC(=O)c1ccc(NC(=O)Cn2c(-c3nonc3N)nc3ccccc32)cc1,5.6,-8.9,-4.8,42.7*,3.4,-4.6
O=C(Cn1cc(Cl)c([N+](=O)[O-])n1)NCCC1=CCCCC1,0.7,-0.3,-7.4,-16.3,-0.9,0.8
c1cc2c3c(cccc3c1)C(N1CCOCC1)=N2,-0.2,-4.6,0.4,-15.8,5.1,-29.5
Cc1cc(C(=O)N/N=C/c2cc(N=Nc3ccccc3)ccc2O)n[nH]1,5.7,5.2,63.7*,-5.9,6.0,-28.7
Cc1coc2c1C(=O)C(=O)c1c-2ccc2c(C)cccc12,13.7,95.1*,37.9,22.0,22.2,-41.8
O=C(c1ccccc1)N1CCC(c2nc3c(nnn3Cc3ccco3)c(=O)[nH]2)CC1,0.6,6.2,2.9,52.7*,-1.4,-7.6
O=C(COc1ccc(S(=O)(=O)N2CCOCC2)cc1)Nc1ccccc1Cl,-0.8,-0.4,0.7,1.6,-0.9,0.0
O=C(Nc1ccccc1-c1nc2ccccc2[nH]1)c1ccc(S(=O)(=O)N2CCCCC2)cc1,47.1*,-2.1,-2.0,9.8,0.2,-0.7
COc1cc(/C=N/n2c(-c3ccccc3)n[nH]c2=S)cc(OC)c1O,3.5,0.7,-5.8,0.4,-1.5,0.9
O=C(CSc1nc2ccccc2c(=O)[nH]1)c1ccc(O)c(O)c1,1.5,14.4,55.1*,21.6,18.2,-9.4
